The target of assay [1] is T1, Corticotropin-releasing factor receptor 1 (Homo sapiens, UniProt P34998).
T1 sequence (P34998 whole entry): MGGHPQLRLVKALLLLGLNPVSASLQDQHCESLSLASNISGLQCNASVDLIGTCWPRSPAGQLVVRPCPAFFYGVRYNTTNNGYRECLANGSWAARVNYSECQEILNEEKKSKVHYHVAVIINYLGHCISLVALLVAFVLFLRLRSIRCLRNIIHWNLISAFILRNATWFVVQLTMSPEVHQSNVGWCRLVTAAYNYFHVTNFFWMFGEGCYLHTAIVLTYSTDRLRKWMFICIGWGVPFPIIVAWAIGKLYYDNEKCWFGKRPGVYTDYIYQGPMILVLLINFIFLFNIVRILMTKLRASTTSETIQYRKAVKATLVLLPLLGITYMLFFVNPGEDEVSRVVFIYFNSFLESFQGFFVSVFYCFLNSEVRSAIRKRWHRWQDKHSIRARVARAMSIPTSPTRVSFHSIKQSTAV
Nature of the assay: Displacement of [125I] Tyr-o-CRF from human […] expressed in human IMR-32 cells after 100 mins. The class given is cell-based. Summed up:
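Membranes from transformed IMR-32 cells incubated with 100 pM [125I]Tyr-o-CRF and increasing test-compound concentrations, 100 min, 25 °C. Buffer: 50 mM Tris pH 7.2, 10 mM MgCl2, 0.5% BSA, 0.005% Triton X-100, aprotinin, leupeptin. Stopped with ice-cold 50 mM Tris pH 7.4, 0.2% BSA. Nonspecific binding defined with o-CRF. Values given as Ki.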

Assay [2] has as its target T2, Corticotropin-releasing factor receptor 1 (Homo sapiens) (UniProt P34998).
T2 sequence (whole entry): T1 sequence (P34998 whole entry)
In words: Antagonist activity at human CRF1 receptor expressed in human IMR-32 cells assessed as inhibition of CRF-stimulated cAMP production. In kind it is functional, cell-based.

SMILES strings stand for the structures. Calls of active or inactive are those of the source. How the calls were made is not given here.

The molecule `Cc1cc(C)c(-n2c(Cl)cn3c(CN4CCC(c5ccccc5)C4)c(C(F)(F)F)nc23)c(C)c1` (centres undefined) registered a Ki in assay [1] of 610 nM. Besides, in assay [2], the result was Active.

Molecule `Cc1cc(C)c(-n2c(Cl)cn3c(CN4CCC(C)CC4)c(C(F)(F)F)nc23)c(C)c1` gave a Ki in assay [1] of 3200 nM. Further, the outcome in assay [2] was Active.

Regarding `Cc1cc(C)c(-n2c(Cl)cn3c(CN(CCC(F)(F)F)Cc4ccccc4)c(C(F)(F)F)nc23)c(C)c1`, in assay [1], affinity was put at a Ki of 43 nM. The result in assay [2] was Active.

`CCCN(Cc1c(C(F)(F)F)nc2n(-c3c(C)cc(C)cc3C)c(Cl)cn12)CC1CC1` had a Ki in assay [1] of 9.1 nM. Further, the result in assay [2] was Active.

In assay [1], `C=C(C)CN(CC)Cc1c(C(F)(F)F)nc2n(-c3c(C)cc(C)cc3C)c(Cl)cn12` yielded a Ki of 67 nM. In addition, the outcome in assay [2] was Active.

For the molecule `Cc1cc(C)c(-n2c(Cl)cn3c(CN4CCCC4c4ccccc4)c(C(F)(F)F)nc23)c(C)c1` (centres undefined), in assay [1], the Ki is above 7000 nM. In addition, the outcome in assay [2] was Active.

Molecule `Cc1cc(C)c(-n2c(Cl)cn3c(CN(CCC(F)(F)F)Cc4ccc(Cl)cc4)c(C(F)(F)F)nc23)c(C)c1` displayed a Ki in assay [1] of 12 nM. Also, in assay [2], the outcome was Active.

For `CCN(Cc1ccccc1C)Cc1c(C(F)(F)F)nc2n(-c3c(C)cc(C)cc3C)c(Cl)cn12`, the affinity in assay [1] corresponds to a Ki of 4800 nM. Moreover, the result in assay [2] was Active.

In assay [1], `CCCN(Cc1cccc(F)c1)Cc1c(C(F)(F)F)nc2n(-c3c(C)cc(C)cc3C)c(Cl)cn12` came in with a Ki of 260 nM. In assay [2], the result was Active.

The molecule `CCN(Cc1ccc(Cl)c(Cl)c1)Cc1c(C(F)(F)F)nc2n(-c3c(C)cc(C)cc3C)c(Cl)cn12` displayed a Ki in assay [1] of 580 nM. In assay [2], the outcome was Active.

Turning to `CCCN(Cc1c(C(F)(F)F)nc2n(-c3ccc(C)cc3OC)c(Cl)cn12)CC1CC1`, in assay [1], affinity was put at a Ki of 13 nM. In assay [2], the result was Active.

As for `Cc1cc(C)c(-n2c(Cl)cn3c(CN(CC4CCC4)CC(F)(F)F)c(C(F)(F)F)nc23)c(C)c1`, the Ki in assay [1] was 13 nM. In addition, the outcome in assay [2] was Active.

In assay [1], `Cc1cc(C)c(-n2c(Cl)cn3c(CN(CCc4ccccc4)CCC(F)(F)F)c(C(F)(F)F)nc23)c(C)c1` yielded a Ki of 1900 nM. Also, the outcome in assay [2] was Active.

As for `Cc1cc(C)c(-n2c(Cl)cn3c(CN(C)Cc4ccco4)c(C(F)(F)F)nc23)c(C)c1`, in assay [1], affinity was put at a Ki of 180 nM. For the same molecule, the outcome in assay [2] was Active.

`Cc1cc(C)c(-n2c(Cl)cn3c(CN4CCCC(C)C4)c(C(F)(F)F)nc23)c(C)c1` (centres undefined) registered a Ki in assay [1] of 5800 nM. Further, the result in assay [2] was Active.

With `Cc1cc(C)c(-n2c(Cl)cn3c(CN4CCCC4Cc4ccccc4)c(C(F)(F)F)nc23)c(C)c1` (centres undefined), in assay [1], the affinity, expressed as Ki, was 190 nM. For the same molecule, the outcome in assay [2] was Active.

In turn, `CCN(CCC1CC1)Cc1c(C(F)(F)F)nc2n(-c3c(C)cc(C)cc3C)c(Cl)cn12` gave a Ki in assay [1] of 13 nM. Further, the result in assay [2] was Active.

A word on the Ki: it is the dissociation constant of the complex between target and ligand, obtained from inhibition or displacement. A low value points to higher affinity.

For the origin of these results see ChEMBL document CHEMBL1155541, “Discovery of 6-chloro-2-trifluoromethyl-7-aryl-7H-imidazo[1,2-a]imidazol-3-ylmethylamines, a novel class of corticotropin-releasing factor receptor type 1 (CRF1R) antagonists” (Bioorg Med Chem Lett, 2010).
